The subject of one assay is Helminthosporium. The assay can be described thus: Antifungal activity against Helminthosporium oryzae 2537 ICAR at 28 degC after 72 hrs. Type of assay: functional. Conditions: for MIC: Helminthosporium, 72 h. The procedure, abridged: (§1)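 Filamentous fungi were kept on SDA at 28 °C. Spores from 7-day cultures were suspended in sterile normal saline to about 10⁵ cfu/ml, and about 0.1 ml was spread on SDA plates. Compounds were serially diluted two-fold in DMSO and impregnated on 8 mm discs, with a solvent control disc on each plate. Plates were held at 28 °C for 72 h or more, and inhibition zone diameter was read in mm.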

A further assay concerns Aspergillus niger. The assay can be described thus: Antifungal activity against Aspergillus niger at 28 degC after 72 hrs. It counts as functional. Conditions: for MIC: Aspergillus niger, 72 h. The procedure, abridged:
as §1

For a further assay, the system named is Candida albicans. Nature of the assay: Antifungal activity against Candida albicans IOA-109 at 37 degC after 18 to 48 hrs. Conditions: for MIC: Candida albicans, IOA-109. Type of assay: functional.
The next assay concerns Penicillium sp. Nature of the assay: Antifungal activity against Penicillium sp. at 28 degC after 72 hrs. To be noted: for MIC: Penicillium sp., 72 h. Type of assay: functional. Put shortly: as §1
Another assay has as its system Bacillus subtilis. The assay can be described thus: Antibacterial activity against Bacillus subtilis ATCC 6051 at 37 degC after 24 hrs by filter paper disk method. It counts as functional. Conditions: for MIC: Bacillus subtilis, ATCC 6051, 24 h. Put shortly:
(§2)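 Compounds were taken from a 1 mg/ml DMSO stock and serially diluted two-fold over a 300 to 18.75 range, then loaded onto sterile 8 mm paper discs. Bacteria were grown overnight in nutrient broth at 37 °C, pelleted, and resuspended in sterile NSS to 10⁵ cfu/ml. About 0.1 ml was spread on NA plates. Plates were incubated 24 h at 37 °C with a solvent control disc, and inhibition zone diameter was read in mm.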

A further assay deals with Escherichia coli. The assay can be described thus: Antibacterial activity against Escherichia coli K-12 at 37 degC after 24 hrs by filter paper disk method. Type of assay: functional. Conditions: for MIC: Escherichia coli, K-12, 24 h. Put shortly:
as §2

A further assay concerns Trichoderma viride. Nature of the assay: Antifungal activity against Trichoderma viride at 28 degC after 72 hrs. It counts as functional. To be noted: for MIC: Trichoderma viride, 72 h. Put shortly:
as §1

The next assay has as its system Salmonella typhimurium. Nature of the assay: Antibacterial activity against Salmonella Typhimurium MTCC 98 at 37 degC after 24 hrs by filter paper disk method. It counts as functional, Salmonella enterica subsp. enterica serovar Typhimurium. To be noted: for MIC: Salmonella enterica, MTCC 98, 24 h. The procedure, abridged: as §2
The next assay concerns Staphylococcus aureus. The assay can be described thus: Antibacterial activity against Staphylococcus aureus MSSA 22 at 37 degC after 24 hrs by filter paper disk method. It counts as functional. To be noted: for MIC: Staphylococcus aureus, MSSA 22, 24 h. Put shortly:
as §2

The text below walks through data of ChEMBL document CHEMBL1137675, “Convenient one-pot synthesis of novel 2-substituted benzimidazoles, tetrahydrobenzimidazoles and imidazoles and evaluation of their in vitro antibacterial and antifungal activities” (2009).

The term MIC denotes the lowest concentration found to suppress growth. A lower MIC goes with a more susceptible organism.

≈ marks a conversion by molar mass, not a printed value.

For the compound `C=CCCCCCCCCc1nc2c([nH]1)CCCC2`, the “diameter of the inhibition zone (DIZ)” value with Helminthosporium is reported as 11 mm; in the assay with Aspergillus niger it was 12 mm; in the assay with Candida albicans, 18 mm; in the assay with Penicillium sp. it was 18 mm; in the assay with Bacillus subtilis it was 18 mm; in the assay on Escherichia coli, 17 mm. Further, the “diameter of the inhibition zone (DIZ)” value in the assay on Trichoderma viride stood at 7 mm; with Salmonella typhimurium, 11 mm; with Staphylococcus aureus, 18 mm. For the same compound, the MIC against Helminthosporium came out at 150 µg/mL (≈ 576 µM); in the assay on Aspergillus niger, 37.5 µg/mL (≈ 144 µM); against Candida albicans, 75 µg/mL (≈ 288 µM); against Penicillium sp. it was 75 µg/mL (≈ 288 µM); in the assay on Bacillus subtilis, 75 µg/mL (≈ 288 µM); in the assay on Escherichia coli, 37.5 µg/mL (≈ 144 µM). The results for the minimal inhibitory concentration (MIC) in the assay with Trichoderma viride, in the assay with Salmonella typhimurium and against Staphylococcus aureus were 37.5 µg/mL (≈ 144 µM), 75 µg/mL (≈ 288 µM) and 75 µg/mL (≈ 288 µM), respectively.

For `CCCCC/C=C\CC[C@H](O)CCCCCCCc1nc2ccccc2[nH]1`, the “diameter of the inhibition zone (DIZ)” value in the assay on Helminthosporium is on record as 11 mm; in the assay on Aspergillus niger it was 14 mm; with Candida albicans, 18 mm; with Penicillium sp., 17 mm; in the assay on Bacillus subtilis, 19 mm; in the assay on Escherichia coli, 17 mm. The “diameter of the inhibition zone (DIZ)” value was determined as 8 mm in the assay on Trichoderma viride, 12 mm with Salmonella typhimurium and 19 mm in the assay on Staphylococcus aureus. For the same compound, the MIC came out at 150 µg/mL (≈ 405 µM) with Helminthosporium; 150 µg/mL (≈ 405 µM) with Aspergillus niger; 75 µg/mL (≈ 202 µM) in the assay with Candida albicans; 75 µg/mL (≈ 202 µM) with Penicillium sp.; 75 µg/mL (≈ 202 µM) in the assay with Bacillus subtilis; 150 µg/mL (≈ 405 µM) in the assay with Escherichia coli. For the same compound, the minimal inhibitory concentration (MIC) against Trichoderma viride is 75 µg/mL (≈ 202 µM); with Salmonella typhimurium it was 75 µg/mL (≈ 202 µM); with Staphylococcus aureus, 150 µg/mL (≈ 405 µM).

For the compound `CCCCC/C=C\CC[C@H](O)CCCCCCCc1nc2cc([N+](=O)[O-])ccc2[nH]1`, the “diameter of the inhibition zone (DIZ)” value with Helminthosporium is 14 mm; in the assay with Aspergillus niger, 14 mm; with Candida albicans, 19 mm; in the assay on Penicillium sp. it was 19 mm; with Bacillus subtilis, 22 mm; in the assay on Escherichia coli, 18 mm. Also, the results for the “diameter of the inhibition zone (DIZ)” value in the assay on Trichoderma viride, in the assay with Salmonella typhimurium and in the assay with Staphylococcus aureus were 9 mm, 13 mm and 19 mm, respectively. Moreover, the MIC against Helminthosporium came to 75 µg/mL (≈ 180 µM); in the assay on Aspergillus niger, 37.5 µg/mL (≈ 90.2 µM); with Candida albicans, 37.5 µg/mL (≈ 90.2 µM); in the assay on Penicillium sp. it was 37.5 µg/mL (≈ 90.2 µM); in the assay with Bacillus subtilis it was 37.5 µg/mL (≈ 90.2 µM); with Escherichia coli it was 37.5 µg/mL (≈ 90.2 µM). In addition, the MIC against Trichoderma viride, in the assay with Salmonella typhimurium and in the assay on Staphylococcus aureus was 37.5 µg/mL (≈ 90.2 µM) in each case.

On to `C=CCCCCCCCCc1nc2cc(Cl)ccc2[nH]1`, for which the “diameter of the inhibition zone (DIZ)” value with Helminthosporium is listed as 15 mm; in the assay with Aspergillus niger it was 15 mm; with Candida albicans, 18 mm; in the assay on Penicillium sp. it was 19 mm; in the assay on Bacillus subtilis it was 19 mm; with Escherichia coli it was 20 mm. Further, the “diameter of the inhibition zone (DIZ)” value in the assay on Trichoderma viride was 10 mm; in the assay with Salmonella typhimurium it was 14 mm; with Staphylococcus aureus, 22 mm. The MIC came out at 75 µg/mL (≈ 258 µM) against Helminthosporium; 37.5 µg/mL (≈ 129 µM) in the assay with Aspergillus niger; 37.5 µg/mL (≈ 129 µM) against Candida albicans; 37.5 µg/mL (≈ 129 µM) against Penicillium sp.; 75 µg/mL (≈ 258 µM) in the assay with Bacillus subtilis; 75 µg/mL (≈ 258 µM) in the assay with Escherichia coli. The minimum inhibitory concentration (MIC) against Trichoderma viride, in the assay on Salmonella typhimurium and in the assay on Staphylococcus aureus was 37.5 µg/mL (≈ 129 µM) each time.
